# Results: ChEMBL document CHEMBL3585287, “1-Benzyl-4-phenyl-1H-1,2,3-triazoles improve the transcriptional functions of estrogen-related receptor γ and promote the browning of white adipose” (Bioorg Med Chem, 2015)
# Calls of active or inactive are those of the source. The rule behind the calls is not given here.
# Experiments:
# [1] = biological target: T1, Estrogen-related receptor gamma (Homo sapiens) (UniProt P62508); assay: Activation of GAL4-DBD-ERRgamma ligand binding domain (unknown origin) expressed in HEK293FT cells at 2 uM incubated for 24 hrs by mammalian two-hybrid reporter gene assay; type: cell-based
# T1 sequence (whole entry): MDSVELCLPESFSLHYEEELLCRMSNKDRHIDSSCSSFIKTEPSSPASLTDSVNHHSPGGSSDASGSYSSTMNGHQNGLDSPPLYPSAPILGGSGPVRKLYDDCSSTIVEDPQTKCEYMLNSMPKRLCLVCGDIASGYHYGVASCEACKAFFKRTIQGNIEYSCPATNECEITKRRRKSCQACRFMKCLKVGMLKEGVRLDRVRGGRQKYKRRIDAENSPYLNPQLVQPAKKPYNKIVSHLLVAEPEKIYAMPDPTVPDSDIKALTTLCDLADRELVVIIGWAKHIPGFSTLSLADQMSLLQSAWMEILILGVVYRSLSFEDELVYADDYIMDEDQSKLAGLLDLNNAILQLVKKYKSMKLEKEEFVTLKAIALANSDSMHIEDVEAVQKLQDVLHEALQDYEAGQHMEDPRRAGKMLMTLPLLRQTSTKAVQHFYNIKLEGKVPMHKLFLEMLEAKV
# Procedure, shortened: (§1)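 293FT cells (DMEM, 10% FBS) were seeded at 10,000 cells/well and transfected 18-24 h later with GAL4-DBD-ERRγ-LBD (0.5 ng), pcDNA-PGC-1α (0.5 ng), pFR reporter (25 ng) and pRLTK renilla (3 ng). After 6 h, compound was added at 2 μM for 24 h. Dual luciferase readout, firefly/renilla ratio taken as RLU. Run in triplicate, ≥3 independent experiments.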
# [2] = biological target: T2, Estrogen-related receptor gamma (Mus musculus) (UniProt P62509); assay: Increase in ERRgamma mediated transcriptional activity in primary mouse embryonic fibroblasts assessed as increase in SHP mRNA levels at 1 uM by quantitative real time PCR assay
# T2 sequence (whole entry): T1 sequence (whole entry)
# Procedure, shortened: (§2)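 MEFs were grown to confluence and held 2 days, then differentiated from day 0 with 5 μg/mL insulin, 1 μM dexamethasone and 0.5 mM IBMX. From day 8, cells received compound in DMEM/10% FBS for 2 more days. Total RNA was extracted with Trizol and reverse transcribed; SYBR qPCR normalized to GAPDH. Mean ± SEM of three independent experiments.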
# [3] = biological target: T2, Estrogen-related receptor gamma (Mus musculus); assay: Increase in ERRgamma mediated transcriptional activity in primary mouse embryonic fibroblasts assessed as increase in ERRalpha mRNA levels at 1 uM by quantitative real time PCR assay; procedure, shortened: as §2
# [4] = biological target: T2, Estrogen-related receptor gamma (Mus musculus); assay: Increase in ERRgamma mediated transcriptional activity in primary mouse embryonic fibroblasts assessed as increase in ATP5b mRNA levels at 1 uM by quantitative real time PCR assay; procedure, shortened: as §2
# [5] = biological target: T2, Estrogen-related receptor gamma (Mus musculus); assay: Increase in ERRgamma mediated transcriptional activity in primary mouse embryonic fibroblasts assessed as increase in MCAD mRNA levels at 1 uM by quantitative real time PCR assay; procedure, shortened: as §2
# [6] = biological target: T1, Estrogen-related receptor gamma (Homo sapiens); assay: Activation of GAL4-DBD-ERRgamma ligand binding domain (unknown origin) expressed in HEK293FT cells incubated for 24 hrs by mammalian two-hybrid reporter gene assay; type: cell-based; procedure, shortened: as §1
# [7] = biological target: T2, Estrogen-related receptor gamma (Mus musculus); assay: Increase in ERRgamma mediated transcriptional activity in primary mouse embryonic fibroblasts assessed as increase in SHP mRNA levels by quantitative real time PCR assay; procedure, shortened: as §2
# [8] = biological target: T2, Estrogen-related receptor gamma (Mus musculus); assay: Increase in ERRgamma mediated transcriptional activity in primary mouse embryonic fibroblasts assessed as increase in ERRalpha mRNA levels by quantitative real time PCR assay; procedure, shortened: as §2
# [9] = biological target: T2, Estrogen-related receptor gamma (Mus musculus); assay: Increase in ERRgamma mediated transcriptional activity in primary mouse embryonic fibroblasts assessed as increase in ATP5b mRNA levels by quantitative real time PCR assay; procedure, shortened: as §2
# [10] = biological target: T2, Estrogen-related receptor gamma (Mus musculus); assay: Increase in ERRgamma mediated transcriptional activity in primary mouse embryonic fibroblasts assessed as increase in MCAD mRNA levels by quantitative real time PCR assay; procedure, shortened: as §2
# MEF [11] = assay: Increase ERRgamma mRNA levels in primary mouse embryonic fibroblasts at 0.5 to 5 uM by quantitative real time PCR assay; type: functional, cell-based; procedure, shortened: as §2
# [12] = biological target: T2, Estrogen-related receptor gamma (Mus musculus); assay: Increase in ERRgamma mediated transcriptional activity in primary mouse embryonic fibroblasts assessed as increase in MCAD protein levels at 0.5 to 5 uM by Western blotting method
# Procedure, shortened: (§3)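 Differentiated MEF adipocytes were treated with compound from day 8 for 2 days. Cells were lysed in RIPA buffer on ice; 40 μg protein was run on 12% SDS-PAGE and blotted to PVDF. Primary antibodies overnight at 4 °C (UCP1 1:1000, SDH 1:4000, MCAD 1:5000, ATP5b 1:1000, β-actin 1:2000), then HRP secondary for 4 h at 4 °C and ECL detection. Three independent experiments.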
# [13] = biological target: T2, Estrogen-related receptor gamma (Mus musculus); assay: Increase in ERRgamma mediated transcriptional activity in primary mouse embryonic fibroblasts assessed as increase in ATP5b protein levels at 0.5 to 5 uM by Western blotting method; procedure, shortened: as §3
# [14] = biological target: T3, Estrogen-related receptor gamma (Homo sapiens, UniProt P62508); assay: Binding affinity to ERRgamma (unknown origin) at 20 degC by isothermal titration calorimetry
# T3 sequence (P62508 whole entry): T1 sequence (whole entry)
# [15] = biological target: T1, Estrogen-related receptor gamma (Homo sapiens); assay: Binding affinity to ERRgamma (unknown origin) assessed as increase in protein melting temperature by CD spectroscopy
# Procedure, shortened: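 Purified ERRγ protein was diluted to 0.2 mg/mL in phosphate buffer and incubated overnight with ligand (200 mM DMSO stock). CD ellipticity was read at 200–260 nm in a 1 mm quartz cuvette. Temperature was stepped 1 °C at a time from 30 to 60 °C to obtain Tm.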
# MEF [16] = assay: In vitro induction of white adipose browning in primary mouse embryonic fibroblasts assessed as increase in UCP1 mRNA expression by real-time PCR assay; type: functional, cell-based; procedure, shortened: as §2
# MEF [17] = assay: In vitro induction of white adipose browning in primary mouse embryonic fibroblasts assessed as increase in UCP1 protein expression at 0.5 to 5 uM by Western blot method; type: functional, cell-based; procedure, shortened: as §3
# MEF [18] = assay: In vitro induction of white adipose browning in primary mouse embryonic fibroblasts assessed as increase in UCP1 positive adipocytes by Immunofluorescence staining assay; type: functional, cell-based
# Procedure, shortened: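 MEF-derived adipocytes on coverslips were treated from day 8 for 2 days. They were fixed in 4% formaldehyde, blocked in 5% BSA for 1 h, stained with rabbit anti-UCP1 (1:1000, 4 °C overnight) and then Alexa Fluor 647 secondary (1:200, 1 h), with DAPI nuclei. Imaged by fluorescence microscopy.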
# MEF [19] = assay: In vitro induction of white adipose browning in primary mouse embryonic fibroblasts assessed as increase in Prdm16 mRNA expression at 0.5 to 5 uM by real-time PCR assay; type: functional, cell-based; procedure, shortened: as §2
# Adipocyte = assay: In vitro induction of white adipose browning in mouse white adipocytes differentiated from primary preadipocytes cells of subcutaneous adipose tissue assessed as increase in UCP1 mRNA expression at 1 and 5 uM by real-time PCR assay; type: functional, cell-based
# Procedure, shortened: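 Subcutaneous fat preadipocytes were isolated by 0.1% collagenase I digestion (40 min, 37 °C), filtered and cultured. Differentiation used insulin (5 μg/mL), dexamethasone (1 μM) and IBMX (0.5 mM). From day 8, compound was given in DMEM/10% FBS for 2 days. UCP1 mRNA was measured by SYBR qPCR against GAPDH.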
# MEF [20] = assay: Induction of mitochondrial biogenesis in primary mouse embryonic fibroblasts assessed as increase in PGC-1alpha mRNA expression at 0.5 to 5 uM by quantitative real time PCR assay; type: functional, cell-based; procedure, shortened: as §2
# MEF [21] = assay: Induction of mitochondrial biogenesis in primary mouse embryonic fibroblasts assessed as increase in CS mRNA expression at 0.5 to 5 uM by quantitative real time PCR assay; type: functional, cell-based; procedure, shortened: as §2
# MEF [22] = assay: Induction of mitochondrial biogenesis in primary mouse embryonic fibroblasts assessed as increase in CPT1 mRNA expression at 0.5 to 5 uM by quantitative real time PCR assay; type: functional, cell-based; procedure, shortened: as §2
# MEF [23] = assay: Induction of mitochondrial biogenesis in primary mouse embryonic fibroblasts assessed as increase in COX2 mRNA expression at 0.5 to 5 uM by quantitative real time PCR assay; type: functional, cell-based; procedure, shortened: as §2
# MEF [24] = assay: Induction of mitochondrial biogenesis in primary mouse embryonic fibroblasts assessed as increase in SDH mRNA expression at 0.5 to 5 uM by quantitative real time PCR assay; type: functional, cell-based; procedure, shortened: as §2
# MEF [25] = assay: Induction of mitochondrial biogenesis in primary mouse embryonic fibroblasts assessed as increase in SDH protein expression at 0.5 to 5 uM by Western blot method; type: functional, cell-based; procedure, shortened: as §3
# MEF [26] = assay: Induction of mitochondrial biogenesis in primary mouse embryonic fibroblasts at 5 uM incubated for 2 days by electron microscopy; type: functional, cell-based
# Procedure, shortened: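 On day 10, MEF-derived white adipocytes were fixed in 2.5% glutaraldehyde for 1 h, post-fixed in 1% osmic acid for 1 h, dehydrated in graded ethanol and embedded in epoxy. Ultrathin sections were stained with uranyl acetate and lead citrate and examined by transmission electron microscopy.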
# Mus musculus [27] = assay: In vivo induction of white adipose browning in C57BL6 mouse subcutaneous white adipose tissue assessed as increase in UCP1 mRNA expression at 20 mg/kg/day, po by real-time PCR assay; type: functional, organism-based
# Procedure, shortened: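 Male C57BL6 mice (8 weeks) on 60% fat diet received 20 mg/kg compound or vehicle (5% alcohol in PBS) daily by oral gavage for 4 weeks. Subcutaneous white adipose was collected and stored at -80 °C; RNA was analyzed by SYBR qPCR against GAPDH.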
# Mus musculus [28] = assay: In vivo induction of white adipose browning in C57BL6 mouse subcutaneous white adipose tissue assessed as increase in UCP1 positive stained area at 20 mg/kg/day, po by immunohistochemistry; type: functional, organism-based
# Procedure, shortened: (§4)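 Male C57BL6 mice (8 weeks) on a high-fat diet (60% energy as fat) were gavaged daily for 4 weeks with 20 mg/kg compound or vehicle (5% alcohol in PBS). Adipose tissues were fixed overnight in 4% formaldehyde, paraffin-sectioned and immunostained for UCP1 (1:1000); UCP1-positive area was quantified. Two independent experiments.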
# Mus musculus [29] = assay: In vivo induction of white adipose browning in C57BL6 mouse interscapularbrown adipose tissue assessed as increase in UCP1 expression at 20 mg/kg/day, po by immunohistochemistry; type: functional, organism-based; details: in the assay text read “subcutaneous white adipose tissue” for “interscapularbrown adipose tissue”; procedure, shortened: as §4
compound,measurement,setting,value
Oc1ccc(-c2cn(Cc3ccccc3)nn2)cc1O,fold change (FC),[1],1.43
CC(C)c1ccccc1Cn1cc(-c2ccc(O)c(O)c2)nn1,fold change (FC),[1],2.4
CC(C)c1ccc(Cn2cc(-c3cccc(O)c3)nn2)cc1,fold change (FC),[1],2.21
CC(C)c1ccc(Cn2cc(-c3ccccc3O)nn2)cc1,fold change (FC),[1],1.1
same,Activity,[2],inactive
same,Activity,[3],inactive
same,Activity,[4],inactive
same,Activity,[5],inactive
Oc1ccc(-c2cn(Cc3ccc(-c4ccccc4)cc3)nn2)cc1O,fold change (FC),[1],2.56
Cc1ccc(Cn2cc(-c3ccc(O)c(O)c3)nn2)cc1,fold change (FC),[1],2.9
CC(C)c1ccc(/C=N/NC(=O)c2ccc(O)cc2)cc1,fold change (FC),[1],1.85
CC(C)(C)c1ccc(Cn2cc(-c3ccc(O)c(O)c3)nn2)cc1,fold change (FC),[1],4.18
CC(C)c1ccc(Cn2cc(-c3ccccc3)nn2)cc1,fold change (FC),[1],1.31
CC(C)c1ccc(Cn2cc(-c3ccc(O)c(O)c3)nn2)cc1,fold change (FC),[1],4.98
same,Activity,[6],Dose-dependent effect
same,Activity,[7],Dose-dependent effect
same,Activity,[8],Dose-dependent effect
same,Activity,[9],Dose-dependent effect
same,Activity,[10],Dose-dependent effect
same,Activity,MEF [11],Active
same,Activity,[12],Active
same,Activity,[13],Active
same,Kd,[14],46 µM
same,ΔTm,[15],0.7 °C
same,Activity,MEF [16],Dose-dependent effect
same,Activity,MEF [17],Active
same,Activity,MEF [18],Active
same,Activity,MEF [19],Active
same,Activity,Adipocyte,Active
same,Activity,MEF [20],Active
same,Activity,MEF [21],Active
same,Activity,MEF [22],Active
same,Activity,MEF [23],Active
same,Activity,MEF [24],Active
same,Activity,MEF [25],Active
same,Activity,MEF [26],Active
same,Activity,Mus musculus [27],Active
same,Activity,Mus musculus [28],Active
same,Activity,Mus musculus [29],Active
CC(C)c1cccc(Cn2cc(-c3ccc(O)c(O)c3)nn2)c1,fold change (FC),[1],3.32
CC(C)c1ccc(Cn2cc(-c3ccc(O)cc3)nn2)cc1,fold change (FC),[1],1.69
